Source: PubChem (several laboratories)
Mdm2-MdmX inh: human Mdm2/MdmX binding inhibition | SaOS-2 split-luciferase Mdm2/MdmX complementation, luminescence | inhibition, % at 8 µM | 3% of 330,000 active | AID 485346;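 active = inhibition of at least 50% at 8 µM in the primary screen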
Exocytosis inh: lytic granule exocytosis inhibition | TALL-104 LAMP-1 surface exposure, flow cytometry; cells stimulated with thapsigargin and PMA | inhibition, % at 10 µM | 0.66% of 360,000 active | AID 651702;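 active = inhibition above about 55%, limit read from the data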
UPR XBP1 act: activators of adaptive arm of unfolded protein response (XBP1); CHO-XBP1 luciferase reporter, IRE1-XBP1 UPR activation, luminescence; percent of tunicamycin response, DMSO as zero; activation, % at 20 µM; 0.33% of 330,000 active; AID 463104;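 active = versus positive control, 20 µM dose yields 30% or more activation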;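 note: 100% = tunicamycin at 10 µg/mL and 0% = DMSO only wells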
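Material: CHO cell line with stable XBP1 luciferase reporter; schedule: 16-18 h cell attachment at 37 °C, then 6 h compound exposure; signal: glow luminescence from Steady-Glo reagent; medium: serum-containing F12 medium, 10% FBS; benchmarks: tunicamycin 10 µg/mL and vehicle-only wells; read-out: percent activation relative to tunicamycin reference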
ABHD5-PLIN5 inh: ABHD5-PLIN5 protein interaction inhibition | Q00G26+Q8WTS1 | inhibition, % at 4 µM | Split G. princeps luciferase complementation, luminescence, 4 h | 0.78% of 360,000 active | AID 602281;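 active = inhibition above the mean inhibition across every tested compound plus 3 SD, cut at about 22% in these data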;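 note: 0% = DMSO only wells and the 100% control is not disclosed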
CHOP UPR activ: activators of apoptotic arm of unfolded protein response (CHOP); 0.34% of 330,000 active; CHO-CHOP luciferase reporter, UPR activation, luminescence; percent of tunicamycin response over DMSO baseline; activation, % at 10 µM;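 active = at 10 µM dose, activation of 40% or more, normalized to positive control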;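 note: 100% = tunicamycin at 10 µg/mL and 0% = DMSO alone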
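System: CHO-CHOP luciferase reporter cell line; amount: 500 cells/well; buffer or medium: F12 medium containing 10% fetal bovine serum; incubation: 6 h compound exposure at 37 °C after overnight seeding; measured by: luciferase luminescence after 10 min with Steady-Glo reagent; evaluation: % reporter activation, DMSO baseline versus tunicamycin full activation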
Mdm2-MdmX conf: human Mdm2/MdmX binding inhibition, confirmed; shares compounds with Mdm2-MdmX inh; luminescent assay; inhibition, % at 8 µM; 55% of 10,000 active; in the data active = inhibition above about 40%
FLuc counter: counter-screen for Mdm2/MdmX inhibitors: full-length luciferase; shares compounds with Mdm2-MdmX inh; SaOS-2 full-length luciferase counterscreen, luminescence; inhibition, % at 8 µM; 77% of 6,200 active; AID 504607;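 active = mean inhibition at 8 µM reaching about 37%, which flags the compound as non-specific, limit read from the data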;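 note: p53-null SaOS-2 cells with luciferase driven by a doxycycline-inducible promoter; compound on cells about two nights before reading with doxycycline added after day one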
ABHD5-PLIN5 conf: confirmation of human ABHD5-PLIN5 interaction inhibitors | biochemical ABHD5-PLIN5 interaction, luminescence | inhibition, % at 4 µM | 67% of 2,200 active | shares compounds with ABHD5-PLIN5 inh; in the data active = inhibition above about 23%;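 note: 0% = DMSO vehicle wells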
HNF4 split-luc: counter-screen for ABHD5-PLIN5 inhibitors: HNF4 split-luciferase | shares compounds with ABHD5-PLIN5 inh | HNF4 dimerization, luminescence, biochemical | inhibition, % at 4 µM | 77% of 2,200 active;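 active = mean inhibition across replicate wells exceeding the computed hit threshold, cut at about 13% in these data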;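 note: light from luciferase halves that rejoin when HNF4 fusion proteins dimerize; 0% = DMSO only wells and the 100% control is not given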
* hit, by the source's call; nt = no result shown. Only some compounds are listed: those with a hit (about 4% of all), similar ones and a draw of the others.

SMILES	Mdm2-MdmX inh	Exocytosis inh	UPR XBP1 act	ABHD5-PLIN5 inh	CHOP UPR activ	Mdm2-MdmX conf	FLuc counter	ABHD5-PLIN5 conf	HNF4 split-luc
O=C(/C=C/c1cccc(Cl)c1)c1nc2ccccc2[nH]1	92*	7	26	61*	12	4	nt	98*	99*
CCS(=O)(=O)c1ncc(Cl)c(C(=O)Nc2ccc(S(=O)(=O)N3CCC(C)CC3)cc2)n1	100*	22	-11	73*	-11	100*	52*	99*	103*
C=CS(=O)(=O)c1ccc(Oc2ccc(S(=O)(=O)C=C)cc2)cc1	100*	89*	-6	86*	-7	100*	1	100*	102*
COc1ccc(CCC2(C)NC(=O)NC2=O)cc1 (configuration not stated)	-7	3	0	-9	0	nt	nt	nt	nt
COc1ccc(-c2cc(N)n(S(=O)(=O)c3c(F)c(F)c(F)c(F)c3F)n2)cc1OC	81*	55	-6	30*	-10	100*	-1	50*	6
CC(C)CN(C(=O)CCC1CCCCC1)c1c(N)n(CC(C)C)c(=O)[nH]c1=O	21	11	-1	-11	0	nt	nt	nt	nt
CCCNC(=O)c1nnsc1S(=O)c1ccc(Cl)cc1 (configuration not stated)	97*	51	-8	75*	-11	100*	2	96*	108*
COc1ccc(C2c3ccc(O)cc3Oc3ncn(Cc4ccco4)c(=N)c32)cc1OC (configuration not stated)	16	-11	0	4	1	nt	nt	nt	nt
Cc1ccc(OCC(=O)Nc2nnc(S(=O)(=O)N3CCCCCC3)s2)cc1C	13	3	-3	2	1	nt	nt	nt	nt
Cc1cc(C)c2nc(N(CCCN(C)C)C(=O)c3ccc4c(c3)OCCO4)sc2c1	66*	15	6	27*	2	53*	76*	19	3
CN(C)c1ccc(-c2cccc(C3CC=CC4C3C(=O)N(Cc3ccccc3)C4c3ccc4ccccc4c3)c2)cc1 (configuration not stated)	18	6	2	-2	-1	nt	nt	nt	nt
Cc1nc(Nc2nc(CSc3ccc(Cl)cc3)cc(=O)[nH]2)nc2ccccc12	25	0	7	0	4	nt	nt	nt	nt
COc1ccccc1CN1C[C@@H]2C[C@@H](C3=Cc4cccc(OC)c4OC3)N3CCC[C@@]23C1=O	-14	7	2	1	0	nt	nt	nt	nt
Cc1cc(N2CCN(C)CC2)nc2ccc(NC(=S)NCCN3CCc4ccccc4C3)cc12	23	10	1	5	0	nt	nt	nt	nt
CCOC(=O)c1nc(NCc2ccccc2)c2ccccc2n1	13	-1	4	1	2	nt	nt	nt	nt
O=C(OCC(=O)N1CCOCC1)c1ccccc1Br	24	3	2	2	2	nt	nt	nt	nt
CC(C)(C)NC(=O)C(C1CC1)n1c(=O)c(-c2cc3ccccc3[nH]2)nc2ccccc21 (configuration not stated)	nt	6	nt	-13	nt	nt	nt	nt	nt
CCc1cc2c(=O)n(Cc3ccco3)c(SCc3c(C)noc3C)nc2s1	72*	18	1	26*	1	66*	48*	30*	51*
CN(C)CCCN(C(=O)c1ccc2c(c1)CCCC2)c1nc2ccc(Cl)cc2s1	54*	26	7	28*	6	19	nt	11	10
COc1ccc(NC(=O)Cn2c(C)csc2=O)c(OC)c1	21	1	0	-4	1	nt	nt	nt	nt
CN(C)CCCN(C(=O)/C=C/c1cccs1)c1nc2ccc(F)cc2s1	59*	10	-3	39*	2	39	63*	20	24*
CC(C)/C=C/C(=O)N1CCC(N2CCC(C(=O)NCc3ccccn3)CC2)CC1	11	-11	-7	0	-2	nt	nt	nt	nt
COc1ccc(/C=C/c2cc(-c3ccc(C)cc3)o[n+]2C)cc1	74*	3	0	28*	1	96*	51*	44*	31*
